For one series, the system named is Mus musculus. The series is described as follows: Wound healing activity in BALB/c mouse assessed as biopsy punch-induced wound closure at 56 pmol administered topically daily as 1.5% methyl cellulose gel for 4 days measured on day 4 post last dose relative to control. It counts as functional. A digest of the protocol: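 Female BALB/c mice, 11−12 weeks, 19−23 g, groups of 4−5. Under ip xylazine 16 mg/kg and ketamine 80 mg/kg, a 5 mm biopsy punch made a skin-deep scalp wound (~0.2 cm2). Betadine was applied first. Then 56 pmol in 50 μL 1.5% methylcellulose gel was applied daily, days 0−4. Healing at day 4 expressed relative to PBS vehicle.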

The test system of series [1] is NCI-H69. The experiment in a line: Induction of human H69 cell growth at 2 uM after 5 to 6 days by real time cell proliferation assay relative to control. Format: functional. A digest of the protocol: (§1)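 H69 SV40-transformed human cholangiocytes, seeded 1500 cells/well in complete media and grown overnight, then washed with PBS and held ≥6 h in low-nutrient medium (0.5% FCS, 1/20 growth factors). Single treatment added at 10× stock. Impedance cell index read hourly for 5−6 days and normalized to pre-treatment. Proliferation ratio taken at day 4 versus control (tropomyosin-derived 20-residue peptide for peptides; thioredoxin for recombinant protein). Two-Way ANOVA with Dunnett's correction.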

In series [2] the test system is NCI-H69. The series is described as follows: Cytotoxicity against human H69 cells up to 2 uM after 5 to 6 days by real time cell proliferation assay. Format: cell-based.
The test system of series [3] is H69 cholangiocyte cell line (Homo sapiens). The experiment in a line: Induction of human H69 cell growth at 400 nM after 5 to 6 days by real time cell proliferation assay relative to control.
Series [4] deals with NCI-H69. The series is described as follows: Induction of human H69 cell growth at 400 nM after 5 to 6 days by real time cell proliferation assay relative to control. It counts as functional. In outline: as §1
The test system of series [5] is NCI-H69. The series is described as follows: Induction of human H69 cell growth up to 2 uM after 5 to 6 days by real time cell proliferation assay. It counts as functional, cell-based. In outline:
as §1

Series [6] concerns NCI-H69. The experiment in a line: Induction of human H69 cell growth at 32 nM after 5 to 6 days by real time cell proliferation assay relative to control. Format: functional. In outline:
as §1

Calls of active or inactive are those of the source. The calls are words filed in the database; no cut-off is given here. Positions of bridges follow the written chain, without caps; N, C: chain ends. Residues, ends and D or L forms follow the SMILES beside them.

Consider `CC(C)C[C@@H]1NC(=O)CNC(=O)[C@H](CCCNC(=N)N)NC(=O)[C@H](C)NC(=O)[C@@H]2CSSC[C@H](N)C(=O)N3CCC[C@H]3C(=O)N[C@@H](CC(=O)O)C(=O)N3CCC[C@H]3C(=O)N[C@@H](C(C)C)C(=O)N[C@@H](Cc3ccc(O)cc3)C(=O)N[C@@H]([C@@H](C)O)C(=O)N[C@@H](CSSC[C@@H](C(=O)O)NC(=O)CNC(=O)[C@H](Cc3ccc(O)cc3)NC(=O)CNC(=O)[C@H](Cc3cnc[nH]3)NC1=O)C(=O)N[C@@H](CCCNC(=N)N)C(=O)N1CCC[C@H]1C(=O)NCC(=O)N[C@@H](CCC(N)=O)C(=O)N[C@@H]([C@@H](C)O)C(=O)N2` (H-CPDPVYTCRPGQTCARGLHGYGC-OH; disulfide 1-14, 8-23), for which the results for the Activity in the series on Mus musculus, in the series with NCI-H69 [1] and with NCI-H69 [2] were 37 - 41%, 14 - 25% and “Non-Toxic”, respectively. For the same molecule, the outcome in series [3] was inactive.
On to `CC[C@H](C)[C@H](NC(=O)[C@@H]1CCCN1C(=O)[C@H](CCC(N)=O)NC(=O)[C@H](CC(C)C)NC(=O)[C@@H](NC(=O)[C@H](CC(=O)O)NC(=O)[C@@H](N)CCSC)[C@@H](C)O)C(=O)N[C@@H](CCCNC(=N)N)C(=O)N[C@@H](CO)C(=O)N1CCC[C@H]1C(=O)N[C@@H](CO)C(=O)N[C@H]1CSSC[C@@H]2NC(=O)[C@H]([C@@H](C)O)NC(=O)[C@H](CCC(N)=O)NC(=O)CNC(=O)[C@@H]3CCCN3C(=O)[C@H](CCCNC(=N)N)NC(=O)[C@H](CSSC[C@@H](C(=O)N[C@@H](C)C(=O)O)NC(=O)CNC(=O)[C@H](Cc3ccc(O)cc3)NC(=O)CNC(=O)[C@H](Cc3cnc[nH]3)NC(=O)[C@H](CC(C)C)NC(=O)CNC(=O)[C@H](CCCNC(=N)N)NC(=O)[C@H](C)NC2=O)NC(=O)[C@H]([C@@H](C)O)NC(=O)[C@H](Cc2ccc(O)cc2)NC(=O)[C@H](C(C)C)NC(=O)[C@@H]2CCCN2C(=O)[C@H](CC(=O)O)NC(=O)[C@@H]2CCCN2C1=O` (H-MDTLQPIRSPSCPDPVYTCRPGQTCARGLHGYGCA-OH; disulfide 12-25, 19-34), for which the Activity is 37 - 41% in the series on Mus musculus, 14 - 25% with NCI-H69 [1], “Non-Toxic” in the series on NCI-H69 [2] and 9% with NCI-H69 [4].
Consider `CSCC[C@H](NC(=O)[C@@H]1CCCN1C(=O)[C@H](C)NC(=O)[C@@H]1CSSC[C@@H]2NC(=O)[C@H]([C@@H](C)O)NC(=O)[C@H](Cc3ccc(O)cc3)NC(=O)[C@H](C(C)C)NC(=O)[C@@H]3CCCN3C(=O)[C@H](CC(=O)O)NC(=O)[C@@H]3CCCN3C(=O)[C@@H](NC(=O)[C@H](CO)NC(=O)[C@@H]3CCCN3C(=O)[C@H](CO)NC(=O)[C@@H](N)CCCNC(=N)N)CSSC[C@H](NC(=O)[C@H]([C@@H](C)O)NC(=O)[C@H](CCC(N)=O)NC(=O)CNC(=O)[C@@H]3CCCN3C(=O)[C@H](CCCNC(=N)N)NC2=O)C(=O)N[C@@H](C)C(=O)N[C@@H](CCCNC(=N)N)C(=O)NCC(=O)N[C@@H](CC(C)C)C(=O)N[C@@H](Cc2cnc[nH]2)C(=O)NCC(=O)N[C@@H](Cc2ccc(O)cc2)C(=O)NCC(=O)N1)C(=O)N[C@@H](CC(=O)O)C(=O)O` (H-RSPSCPDPVYTCRPGQTCARGLHGYGCAPMD-OH; disulfide 5-18, 12-27), for which the Activity with Mus musculus is listed as 26 - 41%. Moreover, the result in series [3] was inactive.
On to `CC[C@H](C)[C@H](NC(=O)[C@@H](N)C(C)C)C(=O)N[C@@H](Cc1cnc[nH]1)C(=O)N[C@H]1CSSC[C@@H]2NC(=O)[C@H]([C@@H](C)O)NC(=O)[C@H]([C@@H](C)O)NC(=O)CNC(=O)[C@H](CC(=O)O)NC(=O)[C@@H]3CCCN3C(=O)[C@H](CSSC[C@@H](C(=O)N[C@@H](C)C(=O)N3CCC[C@H]3C(=O)N[C@@H](Cc3ccccc3)C(=O)N[C@@H](CO)C(=O)O)NC(=O)[C@H](Cc3ccc(O)cc3)NC(=O)[C@H](Cc3c[nH]c4ccccc34)NC(=O)[C@H](C(C)C)NC(=O)CNC(=O)[C@H](Cc3ccc(O)cc3)NC(=O)[C@@H]3CCCN3C(=O)[C@H](CO)NC(=O)[C@H](CC(C)C)NC(=O)[C@H](C)NC2=O)NC(=O)[C@H]([C@@H](C)CC)NC(=O)[C@H]([C@@H](C)O)NC(=O)[C@H](C)NC(=O)[C@H](C)NC(=O)[C@H](CC(=O)O)NC1=O` (H-VIHCDAATICPDGTTCALSPYGVWYCAPFS-OH; disulfide 4-16, 10-26), for which the outcome with NCI-H69 [5] was inactive. The Activity in the series on NCI-H69 [6] was found to be 9%.

Values taken from ChEMBL document CHEMBL4049448, “Development of a Potent Wound Healing Agent Based on the Liver Fluke Granulin Structural Fold” (J Med Chem, 2017).
